Active and inactive are the calls of the source. The rule behind the calls is not given here.

Series [1] is described as follows: Cytotoxicity against human A549-ACE2 cells assessed as inhibition of cell growth measured for 48 hrs. Format: functional.
For another series, the system named is SARS-CoV-2. The experiment in a line: Antiviral activity against SARS-CoV-2 infected in human A549-ACE2 cells assessed as viral growth inhibition. Format: functional, organism-based. The conditions noted are these: Severe acute respiratory syndrome coronavirus 2, A549-ACE2.
Series [2] addresses T1, NAD-dependent protein deacetylase sirtuin-2 (Homo sapiens) (UniProt Q8IXJ6).
T1 sequence (whole entry): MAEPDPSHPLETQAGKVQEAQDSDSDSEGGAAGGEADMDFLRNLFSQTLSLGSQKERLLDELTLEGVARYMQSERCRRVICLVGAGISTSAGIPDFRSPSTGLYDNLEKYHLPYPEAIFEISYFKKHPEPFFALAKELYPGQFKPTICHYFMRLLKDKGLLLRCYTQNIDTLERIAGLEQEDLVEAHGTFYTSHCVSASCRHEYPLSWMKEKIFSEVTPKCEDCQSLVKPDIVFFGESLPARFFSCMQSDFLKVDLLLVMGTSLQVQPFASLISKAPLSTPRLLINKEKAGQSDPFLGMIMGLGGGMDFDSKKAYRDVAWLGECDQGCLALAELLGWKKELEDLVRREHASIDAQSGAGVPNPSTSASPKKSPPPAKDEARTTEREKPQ
The experiment in a line: Activation of human SIRT2 (unknown origin) deacetylation activity using fluorogenic substrate measured upto 120 mins by microplate reader analysis. A digest of the protocol: (§1)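 Recombinant Sirt1 or Sirt2 was assayed with a kit fluoro-substrate peptide (0.1 mM stock), NAD+ (8 mM stock) and developer in a 25 µL reaction at room temperature. Fluorescence was read over 125 min, at Ex/Em 350/450 nm for Sirt1 and 490/530 nm for Sirt2.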

In series [3] the target is T2, NAD-dependent protein deacetylase sirtuin-1 (Homo sapiens) (UniProt Q96EB6).
T2 sequence (whole entry): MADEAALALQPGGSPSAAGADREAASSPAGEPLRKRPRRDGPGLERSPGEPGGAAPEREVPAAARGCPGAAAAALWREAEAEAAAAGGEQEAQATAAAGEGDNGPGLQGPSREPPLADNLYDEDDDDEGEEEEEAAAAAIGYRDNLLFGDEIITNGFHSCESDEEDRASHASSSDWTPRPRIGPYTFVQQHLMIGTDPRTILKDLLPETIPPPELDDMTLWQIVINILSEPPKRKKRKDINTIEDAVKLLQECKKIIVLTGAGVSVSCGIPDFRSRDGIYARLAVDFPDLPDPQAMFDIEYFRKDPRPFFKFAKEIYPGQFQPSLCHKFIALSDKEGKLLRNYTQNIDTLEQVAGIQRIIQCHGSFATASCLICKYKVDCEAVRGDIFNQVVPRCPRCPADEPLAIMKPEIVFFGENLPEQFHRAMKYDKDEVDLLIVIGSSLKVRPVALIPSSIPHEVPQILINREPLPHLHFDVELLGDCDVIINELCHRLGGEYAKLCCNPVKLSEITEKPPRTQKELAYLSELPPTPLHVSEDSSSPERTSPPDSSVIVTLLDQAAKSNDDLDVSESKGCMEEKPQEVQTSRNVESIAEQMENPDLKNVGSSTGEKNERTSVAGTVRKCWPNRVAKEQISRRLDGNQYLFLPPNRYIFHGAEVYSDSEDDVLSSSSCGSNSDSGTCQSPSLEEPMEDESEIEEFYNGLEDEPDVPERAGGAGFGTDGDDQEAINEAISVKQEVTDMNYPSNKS
The experiment in a line: Activation of human SIRT1 (unknown origin) deacetylation activity using fluorogenic substrate measured upto 120 mins by microplate reader analysis. A digest of the protocol: as §1

Series [4] has as its target NAD-dependent protein deacylase sirtuin-5, mitochondrial (Homo sapiens) (UniProt Q9NXA8). The experiment in a line: Activation of human SIRT5 (unknown origin) desuccinylation activity using fluorogenic substrate measured upto 120 mins by microplate reader analysis.
The target in series [5] is T3, NAD-dependent protein deacylase sirtuin-6 (Homo sapiens, UniProt Q8N6T7). In words: Activation of recombinant SIRT6 (unknown origin) deacetylase activity using fluoro peptide as substrate by microplate reader analysis.
Series [6] deals with T3, NAD-dependent protein deacylase sirtuin-6. In words: Activation of his6-tagged SIRT6 (unknown origin) assessed as fold activation using H3K9Ac peptide substrate incubated for 30 mins. The note with it: filed as activator.
Series [7] has the same target. In words: Activation of SIRT6 (unknown origin) deacetylase activity assessed as fold increase in maximal activation. The note with it: filed as activator.
A short description of series [8]: Oral bioavailability in C57BL/6J mouse at 20 to 30 mg/kg, iv measured upto 24 hrs by LC-MS/MS analysis. The conditions noted are these: in vivo, dose 20-30 mg/kg. Format: ADME, organism-based.
In series [9] the target is T3, NAD-dependent protein deacylase sirtuin-6. The experiment in a line: Activation of SIRT6 (unknown origin) deacetylase activity assessed as fold activation. The conditions noted are these: filed as activator. In a few lines:
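Recombinant Sirt6 was run in a fluorometric activity kit (FDL-type deacetylation) with a fluoro-substrate peptide (0.1 mM stock), NAD+ (8 mM stock) and developer in a 25 µL reaction at room temperature. Compounds were tested at 100 and 30 µM. Fluorescence was read at Ex/Em 490/530 nm over 125 min. Fold activation is given as mean ± SD from at least two independent experiments.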

T3 sequence (Q8N6T7 whole entry): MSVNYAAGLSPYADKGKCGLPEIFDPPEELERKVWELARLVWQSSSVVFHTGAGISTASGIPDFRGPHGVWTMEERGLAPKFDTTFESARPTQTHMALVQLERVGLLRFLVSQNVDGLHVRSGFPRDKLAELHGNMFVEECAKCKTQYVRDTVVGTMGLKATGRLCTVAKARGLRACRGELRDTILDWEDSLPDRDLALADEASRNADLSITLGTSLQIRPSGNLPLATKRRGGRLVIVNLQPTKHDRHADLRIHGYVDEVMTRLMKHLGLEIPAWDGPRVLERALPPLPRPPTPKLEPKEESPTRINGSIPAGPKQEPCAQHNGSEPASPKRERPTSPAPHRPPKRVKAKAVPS
Chain of NAD-dependent protein deacylase sirtuin-5, mitochondrial (Homo sapiens) (Q9NXA8 37-310 limits assumed): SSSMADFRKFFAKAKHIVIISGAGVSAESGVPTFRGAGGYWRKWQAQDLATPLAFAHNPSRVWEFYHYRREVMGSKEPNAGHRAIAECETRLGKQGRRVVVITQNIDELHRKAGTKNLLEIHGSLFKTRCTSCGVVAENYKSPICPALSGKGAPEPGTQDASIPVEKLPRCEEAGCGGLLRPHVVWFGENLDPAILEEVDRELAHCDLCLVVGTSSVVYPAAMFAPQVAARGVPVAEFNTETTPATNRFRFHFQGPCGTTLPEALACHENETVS

The term CC50 denotes the concentration giving 50% cytotoxicity. The EC50 is the concentration needed to bring the measured effect to its halfway point. Consider `CN(C)CCN1CCN(c2ncccc2C2Nc3ccccc3-n3cccc32)CC1` (stereo not drawn), for which the CC50 in [1] was above 50 µM. Further, the EC50 in the series on SARS-CoV-2 was determined as 9.3 µM; in [5], 48.8 µM. For the same molecule, the outcome in [2], in [3] and in series [4] was inactive. The result in series [3] (filed as activator) was Active.

Regarding `CCCCCCCC/C=C\CCCCCCCC(=O)NCCO`, the fold change (FC) in series [6] is 2.1.

As to `c1cncc(C2Nc3ccccc3-n3cccc32)c1` (stereo not drawn), in [7], the fold change (FC) was 2. In addition, the half-maximal cytotoxic concentration (CC50) in [1] is above 50 µM. Further, the EC50 in the series with SARS-CoV-2 came to 50 µM.

Broadly, the bioavailability is the share of a dose that reaches the circulation, judged against a reference dose that is usually intravenous. `Cc1cc(F)c(Br)cc1NS(=O)(=O)c1ccc(NS(=O)(=O)c2cc(Cl)cc(Cl)c2)cc1CN1CCOC[C@H]1C`: the bioavailability in series [8] amounted to 93%.

Regarding `O=C(O)c1ccc2c(c1)C(=O)N(c1ccc(N(C(=O)c3c(Cl)cc(Cl)cc3Cl)C(=O)c3c(Cl)cc(Cl)cc3Cl)c(Cl)c1)C2=O`, the fold change (FC) in series [9] is 4.
